From ChEMBL document CHEMBL4346661, “Design, synthesis and evaluation of novel diaryl-1,5-diazoles derivatives bearing morpholine as potent dual COX-2/5-LOX inhibitors and antitumor agents” (Eur J Med Chem, 2019)
Activity calls are given as the source filed them. The calls are words filed in the database; no cut-off is given here.

Experiments:
[1] = target: Prostaglandin G/H synthase 1 (Homo sapiens, UniProt P23219); test: Inhibition of COX1 (unknown origin) using arachidonic acid as substrate incubated for 10 mins by Ellman's reagent based COX-1/COX-2 ELISA assay
Prostaglandin G/H synthase 1, sequence (P23219 whole entry): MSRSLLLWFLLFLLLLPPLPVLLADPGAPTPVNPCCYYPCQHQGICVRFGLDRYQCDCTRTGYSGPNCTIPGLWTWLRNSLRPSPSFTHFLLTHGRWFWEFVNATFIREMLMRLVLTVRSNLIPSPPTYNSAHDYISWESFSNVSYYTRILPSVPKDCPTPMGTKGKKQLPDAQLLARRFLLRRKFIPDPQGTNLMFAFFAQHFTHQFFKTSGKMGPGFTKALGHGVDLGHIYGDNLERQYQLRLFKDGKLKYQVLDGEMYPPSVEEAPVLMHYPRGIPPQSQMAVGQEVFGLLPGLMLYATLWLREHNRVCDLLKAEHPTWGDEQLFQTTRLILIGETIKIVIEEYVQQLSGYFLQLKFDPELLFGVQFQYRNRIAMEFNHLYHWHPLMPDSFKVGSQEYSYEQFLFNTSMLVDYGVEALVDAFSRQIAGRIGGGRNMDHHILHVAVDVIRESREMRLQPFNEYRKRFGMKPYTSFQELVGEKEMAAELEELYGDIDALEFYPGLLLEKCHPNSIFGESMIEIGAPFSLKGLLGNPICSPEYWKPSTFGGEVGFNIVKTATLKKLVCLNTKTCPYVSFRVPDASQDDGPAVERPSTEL

[2] = tested on: B16-F10; test: Induction of cell cycle arrest in mouse B16F10 cells assessed as cell accumulation at G2 phase at 12.5 uM incubated for 48 hrs by propidium iodide staining-based flow cytometric analysis (reference value: 22.43%); type: functional
[3] = tested on: B16-F10; test: Induction of apoptosis in mouse B16F10 cells assessed as viable cells at 12.5 uM incubated for 48 hrs in presence of apoptosis inhibitor z-VAD-fmk by Annexin-V-FITC/propidium iodide staining-based flow cytometric analysis (reference value: 92.5%); type: functional; details: B16-F10, 48 h, read-out: Activity
[4] = tested on: B16-F10; test: Induction of apoptosis in mouse B16F10 cells assessed as necrosis cells at 3.125 uM incubated for 48 hrs in presence of apoptosis inhibitor z-VAD-fmk by Annexin-V-FITC/propidium iodide staining-based flow cytometric analysis (reference value: 0.558%); type: functional
[5] = tested on: B16-F10; test: Induction of apoptosis in mouse B16F10 cells assessed as necrosis cells at 6.25 uM incubated for 48 hrs in presence of apoptosis inhibitor z-VAD-fmk by Annexin-V-FITC/propidium iodide staining-based flow cytometric analysis (reference value: 0.558%); type: functional
[6] = tested on: B16-F10; test: Antitumor activity against mouse B16F10 cells implanted in nude mouse assessed as decrease in tumor weight at 20 mg/kg, ip administered once per 2 days for 14 days by caliper method relative to control; type: functional, organism-based
Method in brief: (§1)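 Nude mice were given 5×10^6 F10 cells subcutaneously in the right flank. At about 100 mm3, 24 mice were randomized into four groups of vehicle or compound. Dosing was intraperitoneal every two days for two weeks. Tumor volume was recorded every other day. Tumors were excised and weighed after the last treatment, and body weight was monitored.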

[7] = tested on: B16-F10; test: Induction of apoptosis in mouse B16F10 cells assessed as late apoptosis cells at 6.25 uM incubated for 48 hrs in presence of apoptosis inhibitor z-VAD-fmk by Annexin-V-FITC/propidium iodide staining-based flow cytometric analysis (reference value: 3.13%); type: functional
[8] = tested on: B16-F10; test: Induction of apoptosis in mouse B16F10 cells assessed as early apoptosis cells at 6.25 uM incubated for 48 hrs in presence of apoptosis inhibitor z-VAD-fmk by Annexin-V-FITC/propidium iodide staining-based flow cytometric analysis (reference value: 3.83%); type: functional
[9] = tested on: B16-F10; test: Induction of cell cycle arrest in mouse B16F10 cells assessed as cell accumulation at G1 phase at 25 uM incubated for 48 hrs by propidium iodide staining-based flow cytometric analysis (reference value: 59.73%); type: functional
[10] = tested on: B16-F10; test: Induction of apoptosis in mouse B16F10 cells assessed as late apoptosis cells at 25 uM incubated for 48 hrs by Annexin-V-FITC/propidium iodide staining-based flow cytometric analysis (reference value: 2.88%); type: functional
Method in brief: (§2)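 F10 cells were exposed to 0, 3.125, 6.25, 12.5 or 25 µM for 48 h. Cells were stained with Annexin V/PI and read by flow cytometry. Data are mean ± SD of three independent experiments.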

[11] = target: T1, Prostaglandin G/H synthase 2 (Homo sapiens, UniProt P35354); test: Inhibition of COX2 (unknown origin) using arachidonic acid as substrate incubated for 10 mins by Ellman's reagent based COX-1/COX-2 ELISA assay
T1 sequence (P35354 whole entry): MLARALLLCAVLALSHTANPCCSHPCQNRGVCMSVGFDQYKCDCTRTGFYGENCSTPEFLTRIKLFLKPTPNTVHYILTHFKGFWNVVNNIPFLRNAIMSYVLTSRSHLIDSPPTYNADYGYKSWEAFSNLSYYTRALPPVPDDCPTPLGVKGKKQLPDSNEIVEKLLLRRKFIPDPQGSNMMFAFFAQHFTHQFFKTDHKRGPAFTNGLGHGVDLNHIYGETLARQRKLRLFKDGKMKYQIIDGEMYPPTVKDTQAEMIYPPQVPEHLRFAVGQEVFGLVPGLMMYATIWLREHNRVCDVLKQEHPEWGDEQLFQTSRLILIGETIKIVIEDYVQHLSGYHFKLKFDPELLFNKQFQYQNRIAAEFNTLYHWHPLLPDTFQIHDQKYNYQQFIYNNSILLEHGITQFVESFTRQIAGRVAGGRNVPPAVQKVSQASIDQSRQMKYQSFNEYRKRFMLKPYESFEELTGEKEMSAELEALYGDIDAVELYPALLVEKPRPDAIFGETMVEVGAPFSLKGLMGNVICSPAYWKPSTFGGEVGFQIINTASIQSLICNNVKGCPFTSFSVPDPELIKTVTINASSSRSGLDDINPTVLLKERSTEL

[12] = tested on: B16-F10; test: Induction of cell cycle arrest in mouse B16F10 cells assessed as cell accumulation at G2 phase at 6.25 uM incubated for 48 hrs by propidium iodide staining-based flow cytometric analysis (reference value: 22.43%); type: functional
[13] = tested on: B16-F10; test: Induction of apoptosis in mouse B16F10 cells assessed as necrosis cells at 6.25 uM incubated for 48 hrs by Annexin-V-FITC/propidium iodide staining-based flow cytometric analysis (reference value: 0.186%); type: functional; method in brief: as §2
[14] = tested on: B16-F10; test: Induction of apoptosis in mouse B16F10 cells assessed as early apoptosis cells at 3.125 uM incubated for 48 hrs in presence of apoptosis inhibitor z-VAD-fmk by Annexin-V-FITC/propidium iodide staining-based flow cytometric analysis (reference value: 3.83%); type: functional
[15] = tested on: HEK-293T; test: Antiproliferative activity against human 293T cells incubated for 48 hrs by MTT assay; type: cell-based
Method in brief: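 MTT assay on F10 (murine melanoma), HeLa, A549, MCF-7 and 293T (human renal epithelium) cells. IC50 given as mean ± SD of three independent experiments.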

[16] = tested on: B16-F10; test: Induction of apoptosis in mouse B16F10 cells assessed as viable cells at 6.25 uM incubated for 48 hrs by Annexin-V-FITC/propidium iodide staining-based flow cytometric analysis (reference value: 94%); type: functional; details: B16-F10, 48 h, read-out: Activity; method in brief: as §2
[17] = tested on: B16-F10; test: Induction of apoptosis in mouse B16F10 cells assessed as early apoptosis cells at 25 uM incubated for 48 hrs in presence of apoptosis inhibitor z-VAD-fmk by Annexin-V-FITC/propidium iodide staining-based flow cytometric analysis (reference value: 3.83%); type: functional
[18] = tested on: B16-F10; test: Induction of apoptosis in mouse B16F10 cells assessed as viable cells at 25 uM incubated for 48 hrs by Annexin-V-FITC/propidium iodide staining-based flow cytometric analysis (reference value: 94%); type: functional; details: B16-F10, 48 h, read-out: Activity; method in brief: as §2
[19] = tested on: B16-F10; test: Induction of apoptosis in mouse B16F10 cells assessed as late apoptosis cells at 6.25 uM incubated for 48 hrs by Annexin-V-FITC/propidium iodide staining-based flow cytometric analysis (reference value: 2.88%); type: functional; method in brief: as §2
[20] = tested on: B16-F10; test: Antitumor activity against mouse B16F10 cells implanted in nude mouse assessed as tumor weight at 40 mg/kg, ip administered once per 2 days for 14 days by caliper method (reference value: 1.24g); type: functional; method in brief: as §1
[21] = tested on: B16-F10; test: Induction of apoptosis in mouse B16F10 cells incubated for 48 hrs by Annexin-V-FITC/propidium iodide staining-based flow cytometric analysis; type: functional, cell-based; method in brief: as §2
[22] = tested on: B16-F10; test: Induction of cell cycle arrest in mouse B16F10 cells assessed as cell accumulation at S phase at 3.125 uM incubated for 48 hrs by propidium iodide staining-based flow cytometric analysis (reference value: 14.16%); type: functional

Question: What does the source list for `NS(=O)(=O)c1ccc(-n2nc(C(=O)NCCCN3CCOCC3)cc2-c2ccc(C(F)(F)F)cc2)cc1`?
Answer: IC50 [1]: 32.1 µM; Activity [2]: 30.41%; viability at 12.5 µM [3]: 84%; Activity [4]: 0.23%; Activity [5]: 0.155%; Activity [6]: Active; Activity [7]: 5.34%; Activity [8]: 5.74%; Activity [9]: 50.93%; Activity [10]: 6.11%; IC50 [11]: 0.17 µM; Activity [12]: 31.04%; Activity [13]: 0.366%; Activity [14]: 4.31%; IC50 [15]: 194 µM; viability at 6.25 µM [16]: 77.2%; Activity [17]: 11.3%; viability at 25 µM [18]: 51.8%; Activity [19]: 7.9%; Activity [20]: 0.48 g; Activity [21]: Dose-dependent effect; Activity [22]: 11.16%
